In test [1] the test system is HeLa. Kind of test: Cytotoxicity against human HeLa cells after 48 hrs by MTT assay. The test is classed as functional, cell-based. In short, it runs like this: (§1)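 HeLa (3000) or HT29 (12 500 cells/well) grown in DMEM with 10% FBS, 5% CO2, 37 °C; treated with graded concentrations 24 h after seeding, DMSO solvent control, then incubated 48 h before MTT viability read-out; IC50 fitted from duplicate experiments.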
For orientation: Tetrazolium dyes change colour on reduction, which living cells bring about.

Test [2] deals with HT-29. Kind of test: Cytotoxicity against human HT-29 cells after 48 hrs by MTT assay. The test is classed as functional, cell-based. The following applies: HT-29, 48 h. In short, it runs like this: as §1
For test [3], the system named is Lindra thalassiae. Kind of test: Antifungal activity against Lindra thalassiae assessed as growth inhibition at 62.5 ug/ml. It counts as functional. The following applies: Lindriella thalassiae; read-out: GI. In short, it runs like this: (§2)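 Fungus (Lindra thalassiae, Dendryphiella salina or Fusarium sp.) exposed to sample dissolved in MeOH, serially diluted, added to molten YPM P/S agar; MeOH-only solvent controls plus media-only wells; triplicate wells; 1 mm2 plug of culture transferred per well, 26 °C. Scored when media controls fully covered by hyphae: hyphae-containing squares counted through window screen; % inhibition versus solvent control.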

Test [4] is described as follows: Antifungal activity against Dendryphiella salina assessed as growth inhibition at 6.25 ug/ml. It counts as functional. The following applies: Paradendryphiella salina. In short, it runs like this:
as §2

In test [5] the test system is Pseudomonas aeruginosa. As to the kind of experiment: Antimicrobial activity against Pseudomonas aeruginosa ATCC 27853 after 24 hrs by broth microdilution method. The test is classed as functional. The following applies: ATCC 27853, 24 h. In short, it runs like this:
(§3)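 Broth microdilution in Mueller–Hinton broth; colony grown 6–8 h at 37 °C, adjusted to 0.5 McFarland then diluted 100-fold as inoculum. Treated 24 h at 37 °C, 150 rpm; 0.02% v/v resazurin added, fluorescence read at ex 530/em 590 nm. Oxacillin (S. aureus) or nalidixic acid (P. aeruginosa) positive controls, MHB-only sterility control; % inhibition relative to solvent control.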
(In general: Broth dilution looks for growth in wells or tubes with falling amounts of substance.)

Test [6] concerns Fusarium sp. Kind of test: Antifungal activity against Fusarium sp. assessed as growth inhibition at 62.5 ug/ml. The test is classed as functional. The following applies: read-out: GI. In short, it runs like this: as §2
In test [7] the test system is Staphylococcus aureus. Kind of test: Antimicrobial activity against Staphylococcus aureus ATCC 6538 after 24 hrs by broth microdilution method. The test is classed as functional. The following applies: ATCC 6538, 24 h. In short, it runs like this: as §3
Test [8] deals with Fusarium sp. As to the kind of experiment: Antifungal activity against Fusarium sp. assessed as growth inhibition at 6.25 ug/ml. The test is classed as functional. The following applies: read-out: GI. In short, it runs like this: as §2
In test [9] the test system is Lindra thalassiae. Kind of test: Antifungal activity against Lindra thalassiae assessed as growth inhibition at 6.25 ug/ml. The test is classed as functional. The following applies: Lindriella thalassiae; read-out: GI. In short, it runs like this: as §2
Test [10] in a line: Antifungal activity against Dendryphiella salina assessed as growth inhibition at 62.5 ug/ml. It counts as functional. The following applies: Paradendryphiella salina. In short, it runs like this: as §2
Test [11] concerns HeLa. Kind of test: Cytotoxicity against human HeLa cells after 1 to 48 hrs by MTT assay. The test is classed as functional, cell-based. In short, it runs like this: (§4)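 HeLa and HT29 cultured in DMEM with 10% FBS at 37 °C, 5% CO2, exposed to graded concentrations for 1, 3, 6, 12, 24 or 48 h; MTT viability read-out, IC50 at each time point.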
In test [12] the test system is Lindra thalassiae. Kind of test: Antifungal activity against Lindra thalassiae assessed as growth inhibition at 625 ug/ml. The test is classed as functional. The following applies: Lindriella thalassiae; read-out: GI. In short, it runs like this:
as §2

The nature of test [13]: Antifungal activity against Dendryphiella salina assessed as growth inhibition at 625 ug/ml. It counts as functional. The following applies: Paradendryphiella salina. In short, it runs like this: as §2
The test system of test [14] is Fusarium sp. As to the kind of experiment: Antifungal activity against Fusarium sp. assessed as growth inhibition at 625 ug/ml. The following applies: read-out: GI. The test is classed as functional. In short, it runs like this:
as §2

For test [15], the system named is HT-29. Kind of test: Cytotoxicity against human HT-29 cells after 1 to 48 hrs by MTT assay. It counts as functional, cell-based. In short, it runs like this:
as §4

The structures appear in SMILES notation. ≈ marks a conversion by molar mass, not a printed value.

As a reminder, the IC50 is the midpoint of a concentration-inhibition curve. Higher therefore signals weaker potency. In the case of `CC(=O)OC1CCCC(O)CCCC(O)CCCC(O)CCCC(O)CCCC(O)CCC[C@@H](O)C[C@@H](O)CCC/C(C)=C\C(=O)OC(C(C)(C)C)CC(O)CCC1` (some centres undefined), the values for the IC50 in test [1] and in [2] were 9.9 µM and 12 µM, respectively.

What is called MIC is the least concentration at which growth counts as inhibited. Read a high MIC as weaker potency. In the case of `C[C@@H]1[C@H](O)[C@@H](C)/C=C/C=C/C=C/C=C/C=C/C=C/C=C/[C@H](O[C@@H]2O[C@H](C)[C@@H](O)[C@H](N)[C@@H]2O)C[C@@H]2O[C@](O)(C[C@@H](O)C[C@@H](O)[C@H](O)CC[C@@H](O)C[C@@H](O)CC(=O)O[C@H]1C)C[C@H](O)[C@H]2C(=O)O` [AMPHOTERICIN B], the inhibition of growth at 62.5 µg/mL in [3] was 21%; in test [6], 6%. The growth inhibition (GI) in test [4] and in test [10] was 100% in each case. The MIC in [5] and in test [7] was above 100 µM each time. Further, the inhibition of growth at 6.25 µg/mL in [8] stood at 12%; in test [9] it was 0%. The IC50 in test [1] and in test [2] was 10 µM throughout.

In the case of `C/C1=C/C(=O)OC(C(C)(C)C)CC(O)CCCC(O)CCCC(O)CCCC(O)CCCC(O)CCCC(O)CCCC(O)CCC[C@@H](O)C[C@@H](O)CCC1` (some centres undefined), the inhibition of growth at 62.5 µg/mL in [3] and in [6] was 100% throughout. Moreover, the IC50 in test [11], in [1], in [2] and in test [15] was 0.87 µM in each case. Further, the growth inhibition (GI) in test [4] amounted to 0%; in test [13], 100%; in [10], 60%. Further, the MIC in test [5] and in test [7] was 32 µM (≈ 25.3 µg/mL) each time. Further, the inhibition of growth at 6.25 µg/mL in test [8] turned out to be 35%; in test [9], 40%. The inhibition of growth at 625 µg/mL in test [12] and in [14] was 100% throughout.

As to `CC(=O)OC1CCCC(OC(C)=O)CCCC(OC(C)=O)CCCC(OC(C)=O)CCC[C@@H](OC(C)=O)C[C@@H](OC(C)=O)CCC/C(C)=C\C(=O)OC(C(C)(C)C)CC(OC(C)=O)CCCC(OC(C)=O)CCCC(OC(C)=O)CCC1` (some centres undefined), the IC50 stood at 18 µM in test [1] and 58 µM in test [2].

Values taken from ChEMBL document CHEMBL3593174, “Amantelides A and B, Polyhydroxylated Macrolides with Differential Broad-Spectrum Cytotoxicity from a Guamanian Marine Cyanobacterium” (J Nat Prod, 2015).
